Biological target: T1, PAP(248–286) (Homo sapiens, UniProt P15309)
T1 sequence (P15309 248-286): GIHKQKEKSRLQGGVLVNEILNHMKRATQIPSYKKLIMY
Experiment: isothermal titration calorimetry
Format: binding
In short: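 Freshly prepared monomeric peptide (600 μM) in deionized water brought to 1× PBS was titrated from the syringe into a low-volume nano-ITC cell holding the test compound (80 μM). The compound was neutralised with NaOH to physiological pH and diluted in water/PBS. Both solutions were degassed 10 min at 37 °C. Heats and enthalpies were fitted with an independent binding model.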

Structure (SMILES): O=C1O[C@H]([C@@H](O)CO)C(O)=C1O [ascorbic acid]
- Kd: 8.59 µM
